# Assay results reported in ChEMBL document CHEMBL1125464, “1,3,6-trisubstituted indoles as peptidoleukotriene antagonists: benefits of a second, polar, pyrrole substituent” (J Med Chem, 1992).
# Assays:
# [1] = species: Cavia porcellus; experiment: Inhibition of LTE4 (8 nM) induced contraction of guinea pig tracheal spirals at a concentration of 0.1 uM; type: functional, Trachea
# Summary of the method: (§1)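 Paired tracheal spirals at 37 °C in Krebs gassed with 95% O2/5% CO2 under 2 g tension, given repeated LTE4 challenges of 10 min. Compound or vehicle added 10 min before a third challenge. % inhibition = (2nd − 3rd response)/2nd × 100, corrected by subtracting the vehicle value. Paired t test, n ≥ 4.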
# [2] = species: Cavia porcellus; experiment: Dissociation constant on guinea pig tracheal spirals utilizing LTE4 as agonist; conditions: Trachea
# [3] = species: Cavia porcellus; experiment: Inhibition of LTE4 (8 nM) induced contraction of guinea pig tracheal spirals at a concentration of 3.3 uM; NS=not statistically significant; type: functional; conditions: Trachea; summary of the method: as §1
# [4] = system: Cavia porcellus; experiment: Protection of conscious guinea pig lung function was determined by comparison of time required for the challenged animals to exhibit labored abdominal breathing after oral dose of 10 uM/kg; type: functional
# Summary of the method: (§2)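 Conscious guinea pigs pretreated with indomethacin (10 mg/kg ip) and propranolol (5 mg/kg ip). Compound in PEG400 (<10% v/v)/PBS given orally 180 min before a challenge of up to 5 min with aerosolized 60 uM LTD4. Time to abdominal dyspnea scored blind. % protection is taken against vehicle controls; no end point by 300 s counts as 100%. Unpaired t test.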
# [5] = species: Cavia porcellus; experiment: Compound was evaluated for the displacement of [3H]LTD4 on guinea pig lung parenchymal membranes; design: species or system Lung parenchyma
# Summary of the method: (§3)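 Membranes from perfused lungs of male Hartley guinea pigs (300-400 g) in PIPES pH 7.5 with 10 mM CaCl2, 10 mM MgCl2, 2 mM cysteine and 2 mM glycine. 1 nM 3H-LTD4 at 22 °C for 30 min; nonspecific binding with 2 uM LTD4. Filtration, then scintillation counting. IC50 by nonlinear least squares, Ki by Cheng-Prusoff; mean of two experiments in duplicate.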
# [6] = Negative logarithm of the molar dissociation constant; type: ADME
# Summary of the method: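 Paired guinea pig tracheal spirals at 37 °C in Krebs gassed with 95% O2/5% CO2, 2 g resting tension. Responses expressed relative to 30 uM carbachol. Antagonist or vehicle preincubated 30 min, then cumulative LTE4 concentration-response curves, one per tissue. EC50 by linear regression; KB = [antagonist]/(dose ratio − 1), per Furchgott.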
# [7] = species: Cavia porcellus; experiment: Inhibition constant for the displacement of [3H]LTD4 on guinea pig lung parenchymal membranes; design: species or system Lung parenchyma; summary of the method: as §3
# [8] = system: Cavia porcellus; experiment: Protection of conscious guinea pig lung function was determined by comparison of time required for the challenged animals to exhibit labored abdominal breathing after oral dose of 30 uM/kg; type: functional; summary of the method: as §2
# [9] = species: Cavia porcellus; experiment: Inhibition of LTE4 (8 nM) induced contraction of guinea pig tracheal spirals at a concentration of 1 nM; type: functional, Trachea; summary of the method: as §1
# [10] = species: Cavia porcellus; experiment: Inhibition of LTE4 (8 nM) induced contraction of guinea pig tracheal spirals at a concentration of 3.3 uM; type: functional, Trachea; summary of the method: as §1
# [11] = species: Cavia porcellus; experiment: Inhibition of LTE4 (8 nM) induced contraction of guinea pig tracheal spirals at a concentration of 10 uM; type: functional, Trachea; summary of the method: as §1
# [12] = species: Cavia porcellus; experiment: Inhibition of LTE4 (8 nM) induced contraction of guinea pig tracheal spirals at a concentration of 0.50 uM; type: functional, Trachea; summary of the method: as §1
# [13] = species: Cavia porcellus; experiment: Inhibition of LTE4 (8 nM) induced contraction of guinea pig tracheal spirals at a concentration of 0.33 uM; type: functional, Trachea; summary of the method: as §1
# [14] = species: Cavia porcellus; experiment: Inhibition of LTE4 (8 nM) induced contraction of guinea pig tracheal spirals at a concentration of 100 nM; type: functional, Trachea; summary of the method: as §1
# [15] = system: Cavia porcellus; experiment: Protection of conscious guinea pig lung function was determined by comparison of time required for the challenged animals to exhibit labored abdominal breathing after oral dose of 1 uM/kg; type: functional; summary of the method: as §2
# [16] = species: Cavia porcellus; experiment: Inhibition of LTE4 (8 nM) induced contraction of guinea pig tracheal spirals at a concentration of 10 nM; type: functional, Trachea; summary of the method: as §1
# [17] = species: Cavia porcellus; experiment: Inhibition of LTE4 (8 nM) induced contraction of guinea pig tracheal spirals at a concentration of 1 uM; type: functional, Trachea; summary of the method: as §1
# [18] = system: Cavia porcellus; experiment: Protection of conscious guinea pig lung function was determined by comparison of time required for the challenged animals to exhibit labored abdominal breathing after oral dose of 3 uM/kg; type: functional; summary of the method: as §2
# [19] = species: Cavia porcellus; experiment: Inhibition of LTE4 (8 nM) induced contraction of guinea pig tracheal spirals at a concentration of 0.5 uM; NS=not statistically significant; type: functional; conditions: Trachea; summary of the method: as §1
# [20] = system: Cavia porcellus; experiment: Protection of conscious guinea pig lung function was determined by comparison of time required for the challenged animals to exhibit labored abdominal breathing after oral dose of 0.3 uM/kg; type: functional; summary of the method: as §2
smiles,measurement,setting,value
COc1cc(C(=O)O)ccc1Cn1ccc2ccc(NC(=O)OC3CCCC3)cc21,Inhibition,[1],61%
same,Kb,[2],15.7 nM
COc1cc(C(=O)O)ccc1Cn1cc(C)c2ccc(C(=O)NCC3CCCC3)cc21,NS,[3],not statistically significant
COc1cc(C(=O)NS(=O)(=O)c2ccccc2)ccc1Cn1ccc2ccc(NC(=O)OC3CCCC3)cc21,Kb,[2],0.29 nM
COc1cc(C(=O)NS(=O)(=O)c2ccccc2C)ccc1Cn1cc(CC(C)C(=O)N(C)C)c2ccc(C(=O)NCC3CCCC3)cc21 (stereo unspecified),Protection,[4],37%
same,Kb,[2],0.65 nM
same,Ki,[5],2.32 nM
COc1cc(C(=O)O)ccc1Cn1cc(C)c2ccc(NC(=O)CC3CCCC3)cc21,Inhibition,[1],59%
CCCn1cc(Cc2ccc(C(=O)NS(=O)(=O)c3ccccc3)cc2OC)c2cc(NC(=O)OC3CCCC3)ccc21,pKB,[6],8.44
CCN(CC)C(=O)CCn1cc(Cc2ccc(C(=O)NS(=O)(=O)c3ccccc3C)cc2OC)c2cc(C(=O)NCC3CCCC3)ccc21,Ki,[5],0.43 nM
COc1cc(C(=O)NS(=O)(=O)c2ccccc2C)ccc1Cc1cn(C)c2ccc(NC(=O)CC3CCCC3)cc12,Kb,[2],0.245 nM
same,Ki,[5],0.3 nM
CCCn1cc(Cc2ccc(C(=O)O)cc2OC)c2cc(NC(=O)OC3CCCC3)ccc21,pKB,[6],7.72
CCCCOC(=O)Nc1ccc2c(Br)c(Br)n(Cc3ccc(C(=O)O)cc3OC)c2c1,NS,[3],not statistically significant
COc1cc(C(=O)O)ccc1Cn1cc(Cl)c2ccc(NC(=O)OC3CCCC3)cc21,Inhibition,[1],41%
COc1cc(C(=O)NS(=O)(=O)c2ccccc2)ccc1Cc1c[nH]c2ccc(NC(=O)OC3CCCC3)cc12,pKB,[6],9.84
COc1cc(C(=O)NS(=O)(=O)c2ccccc2C)ccc1Cn1cc(CCC(=O)N2CCOCC2)c2ccc(C(=O)NCC3CCCC3)cc21,Protection,[4],53%
same,Kb,[2],0.289 nM
CNC(=O)CCc1cn(Cc2ccc(C(=O)NS(=O)(=O)c3ccccc3C)cc2OC)c2cc(C(=O)NCC3CCCC3)ccc12,Ki,[7],1.53 nM
same,Kb,[2],0.399 nM
same,Protection,[8],44%
same,Inhibition,[9],57%
COc1cc(C(=O)NS(=O)(=O)c2ccccc2C)ccc1Cc1nn(C)c2ccc(C(=O)NCC3CCCC3)cc12,Ki,[5],1.87 nM
COc1cc(C(=O)NS(=O)(=O)c2ccccc2)ccc1Cn1cc(C(C)=O)c2ccc(NC(=O)OC3CCCC3)cc21,Kb,[2],0.123 nM
COc1cc(C(=O)O)ccc1Cn1ccc2ccc(C(=O)OCC3CCCC3)cc21,Inhibition,[10],10%
same,Inhibition,[11],74%
COc1cc(C(=O)O)ccc1Cn1cc(C(C)=O)c2ccc(NC(=O)OC3CCCC3)cc21,Inhibition,[1],83%
COc1cc(C(=O)O)ccc1Cc1cn(C)c2ccc(NC(=O)CC3CCCC3)cc12,Inhibition,[1],94%
CCCCOC(=O)Nc1ccc2ccn(Cc3ccc(C(=O)O)cc3OC)c2c1,Inhibition,[12],54%
same,Kb,[2],155 nM
same,Inhibition,[13],25%
COc1cc(C(=O)NS(=O)(=O)c2ccccc2C)ccc1Cn1ccc2ccc(OCCC3CCCC3)cc21,Inhibition,[14],21%
COc1cc(C(=O)NS(=O)(=O)c2ccccc2C)ccc1Cn1ccc2ccc(NC(=O)CC3CCCC3)cc21,Protection,[15],40%
same,Kb,[2],0.106 nM
COC(=O)CCc1cn(Cc2ccc(C(=O)NS(=O)(=O)c3ccccc3)cc2OC)c2cc(NC(=O)CC3CCCC3)ccc12,Protection,[4],63%
same,Kb,[2],0.273 nM
COc1cc(C(=O)NS(=O)(=O)c2ccccc2)ccc1Cc1cn(C)c2ccc(NC(=O)OC3CCCC3)cc12,pKB,[6],9.69
COc1cc(C(=O)NS(=O)(=O)c2ccccc2C)ccc1Cn1cc(CCC(=O)N2CCC(C)(C)CC2)c2ccc(C(=O)NCC3CCCC3)cc21,Kb,[2],4.45 nM
COc1cc(C(=O)O)ccc1Cc1nn(C)c2ccc(C(=O)NCC3CCCC3)cc12,Inhibition,[10],37%
COc1cc(C(=O)NS(=O)(=O)c2ccccc2)ccc1Cn1ccc2ccc(NC(=O)CC3CCCC3)cc21,Kb,[2],0.243 nM
same,Protection,[8],43%
COc1cc(C(=O)NS(=O)(=O)c2ccccc2C)ccc1Cn1cc(C)c2ccc(C(=O)NCC3CCCC3)cc21,Ki,[5],9.89 nM
COc1cc(C(=O)NS(=O)(=O)c2ccccc2C)ccc1Cc1cn(C)c2ccc(C(=O)NCC3CCCC3)cc12,Kb,[2],4.28 nM
same,Inhibition,[16],36%
same,Ki,[5],3.21 nM
COc1cc(C(=O)O)ccc1Cc1cn(C)c2ccc(C(=O)NCC3CCCC3)cc12,Ki,[7],422 nM
same,Inhibition,[17],33%
COc1cc(C(=O)NS(=O)(=O)c2ccccc2)ccc1Cn1ccc2ccc(C(=O)NCC3CCCC3)cc21,Ki,[7],86.8 nM
same,Kb,[2],14.2 nM
same,Inhibition,[14],46%
COc1cc(C(=O)NS(=O)(=O)c2ccccc2)ccc1Cc1cn(C2CCCC2)c2ccc(NC(=O)OC3CCCC3)cc12,pKB,[6],7.84
CCN(CC)C(=O)/C=C/c1cn(Cc2ccc(C(=O)NS(=O)(=O)c3ccccc3C)cc2OC)c2cc(C(=O)NCC3CCCC3)ccc12,Ki,[5],4.9 nM
CNC(=O)CCc1cn(Cc2ccc(C(=O)NS(=O)(=O)c3ccccc3)cc2OC)c2cc(NC(=O)CC3CCCC3)ccc12,Protection,[4],74%
same,Kb,[2],0.0197 nM
COc1cc(C(=O)O)ccc1Cc1cn(C2CCCC2)c2ccc(NC(=O)OC3CCCC3)cc12,pKB,[6],7.67
COc1cc(C(=O)NS(=O)(=O)c2ccccc2C)ccc1Cn1cc(CCC(=O)N2CCCC2)c2ccc(C(=O)NCC3CCCC3)cc21,Protection,[18],49%
COc1cc(C(=O)NS(=O)(=O)c2ccccc2)ccc1Cn1cc(CCC(=O)O)c2ccc(NC(=O)CC3CCCC3)cc21,Protection,[4],35%
same,Kb,[2],0.0731 nM
COc1cc(C(=O)NS(=O)(=O)c2ccccc2C)ccc1Cc1cn(C(C)C(=O)N(C)C)c2ccc(C(=O)NCC3CCCC3)cc12 (stereo unspecified),Kb,[2],12.1 nM
CCCCOC(=O)Nc1ccc2c(C)c(C)n(Cc3ccc(C(=O)O)cc3OC)c2c1,Inhibition,[10],81%
same,NS,[19],not statistically significant
COc1cc(C(=O)NS(=O)(=O)c2ccccc2)ccc1Cn1cc(CCC(N)=O)c2ccc(OCCC3CCCC3)cc21,Kb,[2],10.3 nM
same,Inhibition,[16],29%
CCCC(=O)c1cn(Cc2ccc(C(=O)NS(=O)(=O)c3ccccc3)cc2OC)c2cc(NC(=O)CC3CCCC3)ccc12,Kb,[2],0.496 nM
CCCCOC(=O)Nc1ccc2c(Cl)cn(Cc3ccc(C(=O)O)cc3OC)c2c1,Kb,[2],92.7 nM
same,Inhibition,[13],52%
CCCCOC(=O)Nc1ccc2cc(C)n(Cc3ccc(C(=O)O)cc3OC)c2c1,Inhibition,[10],41%
CCN(CC)C(=O)CCc1cn(Cc2ccc(C(=O)NS(=O)(=O)c3ccccc3C)cc2OC)c2cc(C(=O)NCC3CCCC3)ccc12,Ki,[5],0.54 nM
COc1cc(C(=O)O)ccc1Cc1cn(C)c2ccc(NC(=O)OC3CCCC3)cc12,pKB,[6],7.84
COc1cc(C(=O)NS(=O)(=O)c2ccccc2)ccc1Cn1cc(Cl)c2ccc(NC(=O)OC3CCCC3)cc21,Kb,[2],0.718 nM
COc1cc(C(=O)O)ccc1Cn1ccc2ccc(C(=O)NCC3CCCC3)cc21,Inhibition,[10],45%
CCCC(=O)c1cn(Cc2ccc(C(=O)O)cc2OC)c2cc(NC(=O)CC3CCCC3)ccc12,Inhibition,[1],96%
COc1cc(C(=O)O)ccc1Cn1ccc2ccc(OCCC3CCCC3)cc21,Inhibition,[11],75%
COc1cc(C(=O)NS(=O)(=O)c2ccccc2C)ccc1Cn1cc(CCC(N)=O)c2ccc(NC(=O)CC3CCCC3)cc21,Kb,[2],0.095 nM
same,Protection,[18],63%
COc1cc(C(=O)NS(=O)(=O)c2ccccc2C)ccc1Cn1cc(C)c2ccc(NC(=O)CC3CCCC3)cc21,Kb,[2],0.456 nM
same,Protection,[20],54%
COc1cc(C(=O)NS(=O)(=O)c2ccccc2)ccc1Cn1c2c(c3ccc(NC(=O)CC4CCCC4)cc31)CCCC2,Kb,[2],7.73 nM
COc1cc(C(=O)O)ccc1Cc1c[nH]c2ccc(NC(=O)OC3CCCC3)cc12,pKB,[6],7.32
COc1cc(C(=O)O)ccc1Cn1ccc2ccc(NC(=O)CC3CCCC3)cc21,Inhibition,[1],34%
same,Kb,[2],20.7 nM
